Data published in ChEMBL document CHEMBL1123462, “Indolo[2,1-c][1,4]benzodiazepines: a new class of antiallergic agents” (J Med Chem, 1986).

Columns and labels:
Format in all cases: functional
Cavia porcellus [1] = test: Compound was tested for the inhibition of guinea pig active lung anaphylaxis (ALA) at 1 mg/kg iv
Procedure, shortened: (§1)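 Guinea pigs were sensitized with egg albumin 1 mg sc plus Bordetella pertussis vaccine adjuvant. Two weeks later: pentobarbital 65 mg/kg ip, then trachea, jugular vein and carotid cannulated. Drug given iv before an iv egg albumin challenge (0.5 mg/kg). Airway resistance (bronchoconstriction) and arterial pressure monitored. %inhibition given as mean ± SE; ED50 iv with 95% confidence limits.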

Rattus norvegicus [2] = test: Compound was tested for percent inhibition, at 0.37 mg/kg administered intraperitoneally against histamine; settings: ip, route intraperitoneal
Procedure, shortened: (§2)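 Male Sprague-Dawley rats were given 0.05 mL of high-titer IgE rat anti-ovalbumin antiserum intradermally. 24 h later: iv ovalbumin plus Evans Blue in saline, with simultaneous intradermal serotonin and histamine. Drug given ip 1 h before antigen. At 30 min, skin was reflected and wheal size and colour scored against a chart. %inhibition = (1 − mean treated/mean control score)×100. Dunnett's test, p ≤ 0.05.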

Rattus norvegicus [3] = test: Compound was tested for the inhibition of rat passive cutaneous anaphylaxis (PCA) at 0.37 mg/kg dose ip (1h pretreatment); settings: route intraperitoneal; procedure, shortened: as §2
Rattus norvegicus [4] = test: Compound was tested […] for the inhibition of serotonin release in rat peritoneal cell
Rattus norvegicus [5] = test: Compound was tested for percent inhibition, at 3.3 mg/kg administered intraperitoneally against serotonin by Dunnett's test; settings: ip, route intraperitoneal; procedure, shortened: as §2
Rattus norvegicus [6] = test: Compound was tested for the inhibition of rat passive cutaneous anaphylaxis (PCA) administered intraperitoneally; settings: ip; procedure, shortened: as §2
Rattus norvegicus [7] = test: Compound was tested for percent inhibition, at 0.37 mg/kg administered intraperitoneally against serotonin by Dunnett's test; settings: ip, route intraperitoneal; procedure, shortened: as §2
Rattus norvegicus [8] = test: Compound was tested for percent inhibition, at 3.3 mg/kg administered intraperitoneally against histamine by Dunnett's test; settings: ip, route intraperitoneal; procedure, shortened: as §2
Rattus norvegicus [9] = test: Compound was tested for percent inhibition, at 3.3 mg/kg administered intraperitoneally against rat passive cutaneous anaphylaxis by Dunnett's test; settings: ip, route intraperitoneal; procedure, shortened: as §2
Rattus norvegicus [10] = test: Compound was tested for the inhibition of rat passive cutaneous anaphylaxis (PCA) at 10 mg/kg dose ip (1h pretreatment); settings: route intraperitoneal
Rattus norvegicus [11] = test: Compound was tested for percent inhibition, at 0.12 mg/kg administered intraperitoneally against rat passive cutaneous anaphylaxis by Dunnett's test; settings: ip, read-out: Inhibition, route intraperitoneal; procedure, shortened: as §2
Rattus norvegicus [12] = test: Compound was tested for percent inhibition, at 0.12 mg/kg administered intraperitoneally against serotonin by Dunnett's test; settings: ip, read-out: Inhibition, route intraperitoneal; procedure, shortened: as §2
Rattus norvegicus [13] = test: Compound was tested for percent inhibition, at 0.37 mg/kg administered intraperitoneally against histamine by Dunnett's test; settings: ip, route intraperitoneal; procedure, shortened: as §2
Rattus norvegicus [14] = test: Compound was tested for percent inhibition, at 0.12 mg/kg administered intraperitoneally against histamine; settings: ip, read-out: Inhibition, route intraperitoneal; procedure, shortened: as §2
Cavia porcellus [15] = test: Compound was tested for the inhibition of guinea pig active lung anaphylaxis (ALA) administered intravenously; settings: iv; procedure, shortened: as §1

IC50 (Rattus norvegicus [4]) | SMILES | inhibition in vivo at 1 mg/kg (Cavia porcellus [1]) | inhibition in vivo at 0.37 mg/kg (Rattus norvegicus [2]) | inhibition in vivo at 0.37 mg/kg (Rattus norvegicus [3]) | inhibition in vivo at 3.3 mg/kg (Rattus norvegicus [5]) | ED50 (Rattus norvegicus [6]) | inhibition in vivo at 0.37 mg/kg (Rattus norvegicus [7]) | inhibition in vivo at 3.3 mg/kg (Rattus norvegicus [8]) | inhibition in vivo at 3.3 mg/kg (Rattus norvegicus [9]) | inhibition in vivo at 10 mg/kg (Rattus norvegicus [10]) | inhibition in vivo at 0.12 mg/kg (Rattus norvegicus [11]) | inhibition in vivo at 0.12 mg/kg (Rattus norvegicus [12]) | inhibition in vivo at 0.37 mg/kg (Rattus norvegicus [13]) | inhibition in vivo at 0.12 mg/kg (Rattus norvegicus [14]) | ED50 (Cavia porcellus [15])
7.38 µM | c1ccc2c(c1)Cn1c(cc3ccccc31)C(N1CCNCC1)=N2 | 82% | 14.2% | 52% | 65.8% | 0.43 mg/kg | 44.5% | 55.7% | 92.7% |  |  |  |  |  | 
 | c1ccc2c(c1)Cn1c(cc3ccccc31)C(N1CCOCC1)=N2 |  |  |  |  |  |  |  |  | 0.4% |  |  |  |  | 
15.2 µM | OCCCN1CCN(C2=Nc3ccccc3Cn3c2cc2ccccc23)CC1 | 64% |  | 92.9% |  | 0.08 mg/kg | 53.2% |  |  |  | 58.8% | 24.9% | 53% | 6.8% | 0.69 mg/kg
